Test results: ChEMBL document CHEMBL1152244, “Proteochemometrics analysis of substrate interactions with dengue virus NS3 proteases” (Bioorg Med Chem, 2008)
Non-standard residues stand in square brackets, D forms with d. Residues, ends and D or L forms follow the SMILES beside them. Tyr(3-NO2) = N[C@@H](Cc1ccc(O)c([N+](=O)[O-])c1)C(=O)O; 2Abz = Nc1ccccc1C(=O)O

Key:
dengue virus type 4 = assay: Activity of dengue virus 4 recombinant NS3 protease expressed in Escherichia coli C41(DE3) by fluorogenic assay
Summary of the method: (§1)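 NS2B(H)-NS3pro from inclusion bodies, Ni-chelate and gel filtration purified under 8 M urea, refolded by dialysis. Internally quenched Abz–RRRR-XXXX–nY–NH2 peptides, 1–100 µM (12 points), enzyme 150–200 nM, 50 mM Tris–HCl pH 9.0, 20% glycerol, 37 °C. Cleavage read as fluorescence, ex 320/em 420 nm. Initial rates fitted to give Km and kcat, averaged over ≥3 independent measurements.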

dengue virus type 1 = assay: Activity of dengue virus 1 recombinant NS3 protease expressed in Escherichia coli C41(DE3) by fluorogenic assay; summary of the method: as §1
dengue virus type 3 = assay: Activity of dengue virus 3 recombinant NS3 protease expressed in Escherichia coli C41(DE3) by fluorogenic assay; summary of the method: as §1
dengue virus type 2 = assay: Activity of dengue virus 2 recombinant NS3 protease expressed in Escherichia coli C41(DE3) by fluorogenic assay; summary of the method: as §1

Row | Compound | Km (dengue virus type 4) [µM] | kcat (dengue virus type 4) [s⁻¹] | Km (dengue virus type 1) [µM] | kcat (dengue virus type 1) [s⁻¹] | Km (dengue virus type 3) [µM] | kcat (dengue virus type 3) [s⁻¹] | Km (dengue virus type 2) [µM] | kcat (dengue virus type 2) [s⁻¹]
1 | CSCC[C@H](NC(=O)[C@H](C)NC(=O)[C@H](C)NC(=O)[C@H](CO)NC(=O)c1ccccc1N)C(=O)N[C@@H](Cc1ccc(O)c([N+](=O)[O-])c1)C(N)=O (H-[2Abz]SAAM[Tyr(3-NO2)]-NH2) | 14.3 | 0.219 | 16.3 | 0.153 | 13.8 | 0.03 | 3.33 | 0.026
2 | C[C@@H](O)[C@H](NC(=O)[C@H](CO)NC(=O)c1ccccc1N)C(=O)N1CCC[C@H]1C(=O)N[C@@H](Cc1cnc[nH]1)C(=O)N[C@@H](Cc1ccc(O)c([N+](=O)[O-])c1)C(N)=O (H-[2Abz]STPH[Tyr(3-NO2)]-NH2) | 14.8 | 0.078 | 18.1 | 0.0313 | 42.2 | 0.0145 | 17.2 | 0.0157
3 | NC(=O)C[C@H](NC(=O)c1ccccc1N)C(=O)N1CCC[C@H]1C(=O)N[C@@H](CO)C(=O)N[C@@H](Cc1cnc[nH]1)C(=O)N[C@@H](Cc1ccc(O)c([N+](=O)[O-])c1)C(N)=O (H-[2Abz]NPSH[Tyr(3-NO2)]-NH2) | 21.5 | 0.0225 | 13.4 | 0.00617 | 26.9 | 0.00183 | 5.18 | 0.00133
4 | CC(C)C[C@H](NC(=O)[C@@H]1CCCN1C(=O)[C@H](Cc1c[nH]c2ccccc12)NC(=O)[C@H](CO)NC(=O)c1ccccc1N)C(=O)N[C@@H](Cc1ccc(O)c([N+](=O)[O-])c1)C(N)=O (H-[2Abz]SWPL[Tyr(3-NO2)]-NH2) | 7.18 | 0.0668 | 12.6 | 0.0323 | 12 | 0.0148 | 5.54 | 0.0105
5 | C[C@H](NC(=O)[C@H](CC(N)=O)NC(=O)c1ccccc1N)C(=O)N[C@@H](CS)C(=O)N[C@@H](CS)C(=O)N[C@@H](Cc1ccc(O)c([N+](=O)[O-])c1)C(N)=O (H-[2Abz]NACC[Tyr(3-NO2)]-NH2) | 3.03 | 0.0372 | 8.81 | 0.0138 | 13 | 0.0102 | 3.21 | 0.00467

Next, values leading:

Row | Km (dengue virus type 4) [µM] | kcat (dengue virus type 4) [s⁻¹] | Km (dengue virus type 1) [µM] | kcat (dengue virus type 1) [s⁻¹] | Km (dengue virus type 3) [µM] | kcat (dengue virus type 3) [s⁻¹] | Km (dengue virus type 2) [µM] | kcat (dengue virus type 2) [s⁻¹] | Compound
6 | 8.22 | 0.0852 | 17.9 | 0.0818 | 12.1 | 0.012 | 2.46 | 0.00917 | CSCC[C@H](NC(=O)CNC(=O)[C@H](C)NC(=O)[C@H](C)NC(=O)c1ccccc1N)C(=O)N[C@@H](Cc1ccc(O)c([N+](=O)[O-])c1)C(N)=O (H-[2Abz]AAGM[Tyr(3-NO2)]-NH2)
7 | 15.2 | 0.461 | 28.4 | 0.282 | 20.9 | 0.0685 | 3.61 | 0.0423 | C[C@H](NC(=O)[C@H](CO)NC(=O)c1ccccc1N)C(=O)NCC(=O)N[C@@H](Cc1ccc(O)c([N+](=O)[O-])c1)C(N)=O (H-[2Abz]SAG[Tyr(3-NO2)]-NH2)
8 | 12.2 | 0.0585 | 49.7 | 0.0715 | 18.6 | 0.0247 | 12.9 | 0.00717 | C[C@@H](O)[C@H](NC(=O)CNC(=O)CNC(=O)c1ccccc1N)C(=O)N[C@@H](CC(=O)O)C(=O)N[C@@H](Cc1ccc(O)c([N+](=O)[O-])c1)C(N)=O (H-[2Abz]GGTD[Tyr(3-NO2)]-NH2)
9 | 9.05 | 0.00783 | 22.9 | 0.0128 | 20.8 | 0.00283 | 7.02 | 0.0015 | NC(=O)[C@H](Cc1ccc(O)c([N+](=O)[O-])c1)NC(=O)[C@H](Cc1cnc[nH]1)NC(=O)[C@H](CS)NC(=O)CNC(=O)[C@H](CC(=O)O)NC(=O)c1ccccc1N (H-[2Abz]DGCH[Tyr(3-NO2)]-NH2)
10 | 36.9 | 0.113 | 31.4 | 0.0352 | 21.2 | 0.0153 | 18.3 | 0.0125 | CC(C)[C@H](NC(=O)[C@H](C)NC(=O)[C@H](C)NC(=O)c1ccccc1N)C(=O)N[C@@H](CC(=O)O)C(=O)N[C@@H](Cc1ccc(O)c([N+](=O)[O-])c1)C(N)=O (H-[2Abz]AAVD[Tyr(3-NO2)]-NH2)
